Assay results of several laboratories.
Compare with care: the assays were run in different laboratories.
Observed: enzyme activity
Action: inhibitor
TcPGFS: TcPGFS (Trypanosoma cruzi, UniProt Q8I6L9)
HIPK4: Homeodomain-interacting protein kinase 4 (HIPK4, Homo sapiens, UniProt Q8NE63)

CC1=CC(=O)c2ccccc2C1=O — remaining activity (TcPGFS; 200 µM): 68%
CC[C@H](C)[C@H](NC(=O)[C@H](CCC(N)=O)NC(=O)[C@H](CC(C)C)NC(=O)[C@H](CCSC)NC(=O)[C@H](CCCCN)NC(=O)[C@H](CO)NC(=O)[C@H](CO)NC(=O)[C@H](CCSC)NC(=O)[C@H](CC(C)C)NC(=O)[C@H](CC(N)=O)NC(=O)[C@@H](NC(=O)[C@@H](NC(=O)[C@H](CO)NC(=O)[C@H](CC(C)C)NC(=O)[C@H](CS)NC(=O)[C@H](CCCNC(=N)N)NC(=O)[C@H](CC(=O)O)NC(=O)[C@H](Cc1c[nH]c2ccccc12)NC(=O)[C@H](Cc1ccccc1)NC(=O)[C@H](C)NC(=O)[C@H](CCC(=O)O)NC(=O)[C@@H](N)CCCCN)C(C)C)[C@@H](C)CC)C(=O)N[C@@H](CC(N)=O)C(=O)N[C@@H](C)C(=O)O — remaining activity (Cyclin-dependent kinase 5, with p25 (CDK5, Homo sapiens, UniProt Q00535); radiometric; 50 µM; 20 min): 80%
CC1CS(=O)(=O)CCN1/N=C/c1ccc([N+](=O)[O-])o1 (stereo not drawn) — remaining activity (TcPGFS; 200 µM): 6%
O=C(O)c1ccc2c(c1)nc(NCCc1cccc(Cl)c1)c1ncncc12 — remaining activity (HIPK4; radiometric; 1 µM): 53%
COc1cc(Cl)c(C(=O)N[C@@H](CN[C@H]2CC[C@@H](N)CC2)Cc2ccc(C#N)cc2)cc1-c1ccc(CN[C@H](C)c2ccc(C)cc2)o1 — remaining activity (Cyclin-dependent kinase-like 2 (CDKL2, Homo sapiens, UniProt Q92772); 1 µM): 93%
O=C(O)c1ccc2c(c1)nc(Nc1ccccc1)c1ncncc12 — remaining activity (HIPK4; radiometric; 1 µM): 103%
CCCOc1ccc(OC)c(F)c1C(=O)c1ccc(C(=O)N[C@@H]2CNC[C@H]2NC(=O)c2ccc3[nH]ncc3c2)cc1 — remaining activity (Ribosomal protein S6 kinase alpha-1 (Rps6ka1, Rattus norvegicus, UniProt Q63531); 0.5 µM): 77%
COc1cccc(CCNc2nc3cc(C(=O)O)ccc3c3cncnc23)c1 — remaining activity (HIPK4; radiometric; 1 µM): 135%
Cc1ccc(C(=O)Nc2ccc(CN3CCN(C)CC3)c(C(F)(F)F)c2)cc1C#Cc1cnc2cccnn12 — remaining activity (Uncharacterized serine/threonine-protein kinase SBK3 (SBK3, Homo sapiens, UniProt P0C264); 23.5 nM): 89%
